Screening data: PubChem, Broad Institute
Only a selection was taken, and hits are over-represented in it overall.
E-sel inducer – E-selectin induction on HUVECs | P16581 | HUVEC E-selectin immunofluorescence imaging; normalized: neutral wells 0, TNF-alpha wells 100 | activation, % at 7.58 µM | hit rate 0.37% among 260,000;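 active = mean E-selectin-positive cell signal at least 10% of the positive control, reached in at least 60% of replicates, without over 20% cell loss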
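System: HUVEC, human umbilical vein endothelial cells; quantity: 3,000 cells/well; buffer or medium: EGM-2 medium, gelatin-coated wells; dosing: single-point compound dose; detection: immunofluorescence imaging; evaluation: % PE-positive cells; benchmarks: TNF-alpha, DMSO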
Of the large screens only hits and unclear results are named; the others gave an inactive call.

COc1ccc(NC(=O)N(C)C[C@H]2Oc3ccc(NC(=O)c4ccncc4)cc3CC(=O)N([C@H](C)CO)C[C@@H]2C)cc1	E-sel inducer 41
COc1ccc2[nH]c(=O)c(CN(c3ccccc3)S(=O)(=O)c3ccccc3)cc2c1	E-sel inducer 86
Cc1ccccc1NC(=O)CN1CCN(c2ccc(F)cc2)CC1	none
C[C@H](CO)N1C[C@H](C)[C@@H](CN(C)C(=O)NC2CCCCC2)OCCCC[C@H](C)Oc2ccc(NC(=O)Nc3cccc4ccccc34)cc2C1=O	none
C[C@H]1CN([C@@H](C)CO)C(=O)c2cccc(NC(=O)c3cnccn3)c2O[C@H]1CN(C)S(=O)(=O)c1ccc(Cl)cc1	none
COC(=O)C(=O)C/C(=N/Nc1ncnc2ccccc12)c1ccc(Cl)cc1	none
C[C@@H]1CN([C@H](C)CO)C(=O)c2cc(NC(=O)C3CCCCC3)ccc2O[C@@H](C)CCCCO[C@@H]1CN(C)S(=O)(=O)c1cccs1	none
Cc1ccc(S(=O)(=O)N(C)C[C@H]2Oc3ccc(NC(=O)C4CCCCC4)cc3C(=O)N([C@@H](C)CO)C[C@H]2C)cc1	none
C/C=C/c1ccc2c(c1)O[C@@H](CN(C)C(=O)NCCC)[C@@H](C)CN([C@H](C)CO)S2(=O)=O	none
C[C@H]1CN([C@@H](C)CO)C(=O)c2cc(C#CCN(C)C)cnc2O[C@H]1CN(C)C(=O)Cc1cccnc1	none
CCCNC(=O)[C@H]1[C@H](CO)[C@H]2Cn3c(ccc(-c4ccc(OC)cc4)c3=O)[C@H]2N1CCC	none
C[C@H]1CN([C@@H](C)CO)C(=O)c2cccc(NC(=O)C3CCCCC3)c2O[C@@H]1CN(C)Cc1ccccc1	none
O=C(/C=C/c1ccc(Cl)cc1)NC1CC2CCC1C2 (configuration not stated)	E-sel inducer 35
Fc1ccc(-n2c(-c3cccs3)nc3nc4ccccc4nc32)cc1	E-sel inducer 35.9
O=C(O)c1c2c(nc3ccc(S(=O)(=O)N4CCC(C(=O)NC5CCCC5)CC4)cc13)CCCCC2	none
C[C@@H]1CCCCO[C@@H](CN(C)C(=O)C2CCCCC2)[C@H](C)CN([C@@H](C)CO)C(=O)c2cc(NC(=O)c3ccncc3)ccc2O1	none
CCC(=O)Nc1ccc2c(c1)OC[C@H](C)N(Cc1ccccc1OC)C[C@H](C)[C@H](OC)CN(C)C2=O	none
COc1ccccc1CN1CC(C(=O)N(C)Cc2[nH]c3ccccc3c2C)CCC1=O (configuration not stated)	E-sel inducer 119
CN(C)C(=O)c1ccc(-c2ccc([C@H]3[C@@H](CO)N4C(=O)CN(C(=O)C5CCCC5)C[C@@H]34)cc2)cc1	none
O=C(COC(=O)/C=C/c1ccc(Cl)cc1)NC1CCCC1	none
C[C@@H]1CN([C@H](C)CO)C(=O)Cc2cc(NC(=O)Nc3ccc(F)cc3)ccc2O[C@@H]1CN(C)Cc1ccncc1	E-sel inducer 44.0
O=C(Cc1ccccc1)N1CC(=O)N2[C@H](C1)[C@@H](c1ccc(C3=CCCC3)cc1)[C@@H]2CO	none
CC(=O)c1cccc(N(C(=O)CNC(=O)c2ccco2)C(C(=O)NC2CCCC2)c2ccncc2)c1 (configuration not stated)	none
C[C@H]1CN([C@@H](C)CO)C(=O)c2cc(C#CC3CCCCC3)cnc2O[C@H]1CN(C)S(=O)(=O)c1ccc(F)cc1	none
Cc1cc(Br)ccc1NC(=O)CN(C)C(=O)c1ccc(-n2cncn2)c([N+](=O)[O-])c1	none
COc1ccc(CN(C)C[C@@H]2Oc3ccc(NC(=O)c4ccncc4)cc3C(=O)N([C@H](C)CO)C[C@H]2C)cc1	E-sel inducer 92.6
Cc1ccc(S(=O)(=O)Nc2cccc3c2O[C@@H](CN(C)C(=O)Nc2c(C)noc2C)[C@H](C)CN([C@@H](C)CO)C3=O)cc1	none
COc1ccc(CN(C)C[C@H]2Oc3ccc(NC(=O)c4ccncc4)cc3CC(=O)N([C@@H](C)CO)C[C@@H]2C)cc1	none
Cc1cccc(S(=O)(=O)N[C@@H]2CC[C@H](CCNC(=O)c3cnccn3)O[C@H]2CO)c1	none
C[C@H]1CN([C@@H](C)CO)S(=O)(=O)c2ccc(-c3ccc(F)cc3)cc2O[C@@H]1CN(C)C(=O)C1CC1	none
COc1ccc(/C=N\NC(=O)c2ccccc2[N+](=O)[O-])cc1COc1c(F)c(F)c(F)c(F)c1F	none
COCC(=O)N(C)C[C@H]1Oc2cc(-c3cccnc3)ccc2S(=O)(=O)N([C@H](C)CO)C[C@@H]1C	none
CCOC(=O)N1CCN(c2c(NCCOC)c(=O)c2=O)CC1	none
Cc1cccc(C)c1NC(=O)C1C(c2ccc3c(c2)OCO3)=Nc2ccccc2N1C(=O)c1cccc(C(F)(F)F)c1 (configuration not stated)	none
Cc1noc(C)c1NC(=O)Nc1ccc2c(c1)C(=O)N([C@@H](C)CO)C[C@@H](C)[C@@H](CN(C)Cc1ccc(C(F)(F)F)cc1)OCCCC[C@H](C)O2	none
CO[C@H]1CN(C)C(=O)c2cc(NC(=O)NC(C)C)ccc2OC[C@@H](C)N(CC2CC2)C[C@@H]1C	none
CS(=O)(=O)NCCNc1ccc(Cl)cc1[N+](=O)[O-]	none
CC(C)NC(=O)N(C)C[C@H]1Oc2ccc(NC(=O)CCN3CCOCC3)cc2C(=O)N([C@H](C)CO)C[C@H]1C	none
C[C@@H]1CN([C@@H](C)CO)C(=O)c2cccc(NS(=O)(=O)c3ccc(Cl)cc3)c2O[C@H]1CN(C)C(=O)Nc1ccc2c(c1)OCO2	E-sel inducer 98
